From ChEMBL document CHEMBL3108742, “Structurally diverse low molecular weight activators of the mammalian pre-mRNA 3' cleavage reaction” (Bioorg Med Chem, 2014)
One block for each molecule: values may come before it. Calls of active or inactive are those of the source. The rule behind the calls is not given here.

What was measured:
[1] = tested on: HeLa; test: Induction of [alpha-32P]-UTP-labeled Simian virus 40 late pre-mRNA 3' cleavage at 25 to 200 uM treated with 3' cleavage factors from human HeLa cell nuclear extract after 2 hrs by PAGE analysis; assay type: cell-based; details: Betapolyomavirus macacae
Method in brief: (§1)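 Radiolabeled substrate (1–5 nM) derived from the SV40 late poly(A) signal was incubated with DEAE-sepharose CPSF, CstF and CFm fractions from HeLa nuclear extract. Test agent replaced 50 mM creatine phosphate. Reaction mix contained tRNA, 2 mM EDTA, 2 mM 2′-dATP, 2.5% polyvinyl alcohol and 10 mM HEPES pH 7.9, run at 30 °C for 2 h. Products were Proteinase K-digested, extracted, precipitated and resolved by 6% denaturing PAGE.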

[2] = tested on: HeLa; test: Induction of [alpha-32P]-UTP-labeled Simian virus 40 late pre-mRNA 3' cleavage at 1 mM treated with 3' cleavage factors from human HeLa cell nuclear extract after 2 hrs by PAGE analysis; assay type: cell-based; details: Betapolyomavirus macacae; method in brief: as §1
[3] = tested on: HeLa; test: Induction of [alpha-32P]-UTP-labeled Simian virus 40 late pre-mRNA 3' cleavage treated with 3' cleavage factors from human HeLa cell nuclear extract after 2 hrs by PAGE analysis; assay type: cell-based; details: Betapolyomavirus macacae
Method in brief: (§2)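 Partially purified HeLa nuclear extract cleavage factors (DEAE fractions CPSF, CstF, CFm; ammonium sulfate-concentrated, dialyzed against 20 mM Na-HEPES pH 7.9 buffer) incubated with radiolabeled SV40 late poly(A) signal substrate (1–5 nM). Reaction mix: tRNA 0.1 mg/mL, 2 mM EDTA, 2 mM 2'-dATP, 2.5% polyvinyl alcohol, 10 mM HEPES pH 7.9, 25 mM ammonium sulfate, activator replacing creatine phosphate. Run 2 h at 30 °C; Proteinase K treatment, 6% denaturing gel.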

[4] = Inhibition of ABI2 (unknown origin) at 3 uM relative to control; parameters: scale not given: the % may be the effect or the level left
[5] = tested on: HeLa; test: Induction of [alpha-32P]-UTP-labeled Simian virus 40 late pre-mRNA 3' cleavage at >= 100 uM treated with 3' cleavage factors from human HeLa cell nuclear extract after 2 hrs by PAGE analysis relative to control; assay type: cell-based; details: Betapolyomavirus macacae; method in brief: as §1
[6] = Inhibition of ABI1 (unknown origin)
[7] = Inhibition of ABI2 (unknown origin)
[8] = tested on: HeLa; test: Induction of [alpha-32P]-UTP-labeled Simian virus 40 late pre-mRNA 3' cleavage at 200 nM treated with 3' cleavage factors from human HeLa cell nuclear extract after 2 hrs by PAGE analysis in presence of calf intestinal alkaline phosphatase; assay type: cell-based; details: Betapolyomavirus macacae
[9] = tested on: HeLa; test: Induction of [alpha-32P]-UTP-labeled Simian virus 40 late pre-mRNA 3' cleavage at 200 nM treated with 3' cleavage factors from human HeLa cell nuclear extract after 2 hrs by PAGE analysis; assay type: cell-based; details: Betapolyomavirus macacae; method in brief: as §1
[10] = tested on: HeLa; test: Induction of [alpha-32P]-UTP-labeled Simian virus 40 late pre-mRNA 3' cleavage at 200 nM treated with 3' cleavage factors from human HeLa cell nuclear extract after 2 hrs by PAGE analysis in presence of protein tyrosine phosphatase; assay type: cell-based; details: Betapolyomavirus macacae
[11] = target: T1, Protein phosphatase 1D (Homo sapiens, UniProt O15297); test: Inhibition of N-terminal His-tagged human PPM1D (1 to 420) assessed as phosphoric acid release after 30 mins
T1 sequence (O15297 whole entry): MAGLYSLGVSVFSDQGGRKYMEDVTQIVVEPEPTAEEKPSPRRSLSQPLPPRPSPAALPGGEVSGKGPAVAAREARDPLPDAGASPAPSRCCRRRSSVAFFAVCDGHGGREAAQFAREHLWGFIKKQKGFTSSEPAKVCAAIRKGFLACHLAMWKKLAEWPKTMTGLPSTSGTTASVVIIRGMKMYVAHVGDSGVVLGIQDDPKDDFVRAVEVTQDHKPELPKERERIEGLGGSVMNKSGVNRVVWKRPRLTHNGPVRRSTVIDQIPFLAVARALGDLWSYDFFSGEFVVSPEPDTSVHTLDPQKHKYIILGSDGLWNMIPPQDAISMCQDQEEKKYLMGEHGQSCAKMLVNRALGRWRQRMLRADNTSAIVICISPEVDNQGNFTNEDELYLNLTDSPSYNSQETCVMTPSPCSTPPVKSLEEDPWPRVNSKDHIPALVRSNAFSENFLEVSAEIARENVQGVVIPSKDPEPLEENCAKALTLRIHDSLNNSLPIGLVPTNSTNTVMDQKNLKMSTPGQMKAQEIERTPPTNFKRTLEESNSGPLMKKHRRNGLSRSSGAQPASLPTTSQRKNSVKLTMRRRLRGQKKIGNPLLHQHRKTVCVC

[12] = tested on: HeLa; test: Induction of [alpha-32P]-UTP-labeled Simian virus 40 late pre-mRNA 3' cleavage at 50 mM treated with 3' cleavage factors from human HeLa cell nuclear extract after 2 hrs by PAGE analysis; assay type: cell-based; details: Betapolyomavirus macacae; method in brief: as §2

Compound: N=C(N)NCCC[C@H](N)C(=O)Nc1ccc2ccccc2c1
- Activity [1]: Active

Compound: N=C(N)NCCC[C@H](N)C(=O)Nc1cnc2ccccc2c1
- Activity [2]: inactive

Compound: C[N+](C)(C)CCOP(=O)(O)O
- Activity [2]: inactive

Compound: CN(C)CCOP(=O)(O)O
- Activity [3]: inactive

Compound: N[C@@H](COP(=O)(O)O)C(=O)O
- Activity [2]: inactive

- Activity [4]: 15%
- IC50 [6]: 60 nM
- IC50 [7]: 70 nM
Compound: CC1=CC(=O)CC(C)(C)[C@@]1(O)/C=C/C(C)=C\C(=O)O [(+)-ABSCISIC ACID]
- Activity [5]: 10%

Compound: CCNC(=N)NCCC[C@H](N)C(=O)Nc1cccc2ccccc12
- Activity [2]: inactive

- Ki [11]: 150 nM
Compound: CC[C@H](C)[C@@H]1NC(=O)[C@H](Cc2ccc(OP(=O)(O)O)cc2)NC(=O)[C@H](CC(=O)O)NC(=O)[C@H](CCC(=O)O)N[C@H](C(N)=O)CSCC(=O)[C@H](Cc2ccccc2)NC(=O)[C@H](COP(=O)(O)O)NC1=O
- Activity [8]: inactive
- Activity [9]: Active
- Activity [10]: Active

Compound: C[N+](C)(C)CCCOP(=O)(O)O
- Activity [3]: inactive

Compound: CN(CC(=O)O)C(=N)NP(=O)(O)O
- Activity [12]: Active

Compound: CNCCOP(=O)(O)O
- Activity [3]: inactive

Compound: N=C(N)NCCC[C@H](N)C(=O)Nc1ccccc1
- Activity [2]: inactive

Compound: N=C(N)NCCC[C@H](N)C(=O)Nc1cccc2ccccc12
- Activity [2]: inactive

Compound: N=C(N)NCCC[C@@H](C(=O)Nc1ccc2ccccc2c1)N1CCOCC1
- Activity [1]: Active

Compound: CC(=O)N[C@@H](CCCC[N+](C)(C)C)C(=O)N[C@@H](COP(=O)([O-])O)C(=O)O
- Activity [2]: Active
